Values belong to the compound of their own block, whether it stands above or below them.
Columns and labels:
L1210 [1] = experiment: Growth inhibitory activity against cultured L1210 cells; type: functional, cell-based; settings: Mus musculus
Dihydrofolate reductase [2] = biological target: T1, Dihydrofolate reductase (Mus musculus, UniProt P00375); experiment: Inhibitory activity against dihydrofolate reductase(DHFR)
T1 sequence (P00375 whole entry): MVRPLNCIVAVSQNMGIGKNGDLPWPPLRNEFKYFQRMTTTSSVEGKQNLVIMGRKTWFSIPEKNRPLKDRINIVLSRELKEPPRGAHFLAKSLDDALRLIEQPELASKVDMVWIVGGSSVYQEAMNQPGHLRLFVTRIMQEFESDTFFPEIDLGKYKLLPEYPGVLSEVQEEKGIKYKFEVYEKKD
How it was run: (§1)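 DHFR purified from L1210 murine leukemia cells by affinity chromatography on MTX-Sepharose, then used as the enzyme source for inhibitor titration; IC50 read from the enzyme-activity titration curve.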

L1210 [3] = experiment: Inhibitory activity against cultured L1210 cells; settings: Mus musculus
Dihydrofolate reductase [4] = biological target: T1, Dihydrofolate reductase; experiment: Inhibitory activity against dihydrofolate reductase(DHFR) isolated from L1210 murine leukemia cells; type: cell-free; how it was run: as §1
L1210 [5] = experiment: Inhibitory activity against growth of mouse L1210 leukemia cells; type: functional, cell-based
[6] = biological target: T2, Dihydrofolate reductase (Mus musculus) (UniProt P00375); experiment: Inhibitory activity against dihydrofolate reductase(DHFR) isolated from L1210 murine leukemia cells at 50 uM; type: cell-free
T2 sequence (whole entry): T1 sequence (P00375 whole entry)

L1210 ( R81) [7] = experiment: Inhibition of the growth of the MTX-resistant L1210/R81 cell line; type: functional, cell-based; settings: Mus musculus
L1210 ( R81) [8] = experiment: Inhibitory activity against L1210/R81 cells; type: functional, cell-based; settings: Mus musculus
L1210 [9] = experiment: Inhibitory activity against L1210 cells; type: functional, cell-based; settings: Mus musculus

Compound: CN(Cc1cnc2nc(N)nc(N)c2n1)c1ccc(C(=O)N[C@@H](CCC(=O)O)C(=O)O)cc1 [METHOTREXATE]
IC50 (L1210 [3]): 0.005 µM

Compound: Nc1nc(N)c2nc(CNc3ccc(C(=O)N[C@@H](CCC(=O)O)C(=O)O)cc3)cnc2n1 [AMINOPTERIN]
IC50 (Dihydrofolate reductase [4]): 0.002 µM

Compound: CN(Cc1cnc2nc(N)nc(N)c2n1)c1ccc(C(=O)NC(C/C=C/C(=O)O)C(=O)O)cc1 (centres undefined)
IC50 (L1210 [1]): 0.35 µM
IC50 (L1210 ( R81) [7]): > 300 µM
IC50 (Dihydrofolate reductase [2]): 32 µM

Compound: CN(Cc1cnc2nc(N)nc(N)c2n1)c1ccc(C(=O)N(CCC(=O)O)CC(=O)O)cc1
IC50 (L1210 ( R81) [8]): 180 µM
IC50 (L1210 [9]): 12 µM
IC50 (Dihydrofolate reductase [2]): 0.038 µM

Other lines, results leading:

IC50 (L1210 [1]): 0.031 µM
IC50 (Dihydrofolate reductase [2]): 46 µM
Compound: Nc1nc(N)c2nc(CNc3ccc(C(=O)NC(C/C=C/C(=O)O)C(=O)O)cc3)cnc2n1 (centres undefined)

IC50 (Dihydrofolate reductase [4]): 200 µM
IC50 (L1210 [5]): 1.5 µM
Compound: Nc1nc(N)c2nc(CNc3cccc(C(=O)NC(CCC(=O)O)C(=O)O)c3)cnc2n1 (centres undefined)

IC50 (L1210 [5]): 64 µM
inhibition [6]: 20%
Compound: Nc1nc(N)c2nc(CNc3ccccc3C(=O)NC(CCC(=O)O)C(=O)O)cnc2n1 (centres undefined)
